Experiment [1] has as its target Serine/threonine-protein kinase pim-3 (Homo sapiens) (UniProt Q86V86). Put plainly: Inhibition of PIM3 at 1 uM.
Experiment [2] concerns the target Ribosomal protein S6 kinase alpha-2 (Homo sapiens) (UniProt Q15349). Put plainly: Inhibition of RPS6KA2 N-terminal domain1 at 1 uM.
For experiment [3], the target named is BDNF/NT-3 growth factors receptor (Homo sapiens) (UniProt Q16620). In words: Inhibition of TRKB at 1 uM. A digest of the protocol: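 Single-concentration screen on the Ambit KINOMEscan platform, run against a panel of 250–400 kinases. Per-kinase inhibition was also summarized as S(90), the fraction of kinases inhibited by more than 90%.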
Experiment [4] deals with T1, Serine/threonine-protein kinase BRSK1 (Homo sapiens) (UniProt Q8TDC3).
T1 sequence (whole entry): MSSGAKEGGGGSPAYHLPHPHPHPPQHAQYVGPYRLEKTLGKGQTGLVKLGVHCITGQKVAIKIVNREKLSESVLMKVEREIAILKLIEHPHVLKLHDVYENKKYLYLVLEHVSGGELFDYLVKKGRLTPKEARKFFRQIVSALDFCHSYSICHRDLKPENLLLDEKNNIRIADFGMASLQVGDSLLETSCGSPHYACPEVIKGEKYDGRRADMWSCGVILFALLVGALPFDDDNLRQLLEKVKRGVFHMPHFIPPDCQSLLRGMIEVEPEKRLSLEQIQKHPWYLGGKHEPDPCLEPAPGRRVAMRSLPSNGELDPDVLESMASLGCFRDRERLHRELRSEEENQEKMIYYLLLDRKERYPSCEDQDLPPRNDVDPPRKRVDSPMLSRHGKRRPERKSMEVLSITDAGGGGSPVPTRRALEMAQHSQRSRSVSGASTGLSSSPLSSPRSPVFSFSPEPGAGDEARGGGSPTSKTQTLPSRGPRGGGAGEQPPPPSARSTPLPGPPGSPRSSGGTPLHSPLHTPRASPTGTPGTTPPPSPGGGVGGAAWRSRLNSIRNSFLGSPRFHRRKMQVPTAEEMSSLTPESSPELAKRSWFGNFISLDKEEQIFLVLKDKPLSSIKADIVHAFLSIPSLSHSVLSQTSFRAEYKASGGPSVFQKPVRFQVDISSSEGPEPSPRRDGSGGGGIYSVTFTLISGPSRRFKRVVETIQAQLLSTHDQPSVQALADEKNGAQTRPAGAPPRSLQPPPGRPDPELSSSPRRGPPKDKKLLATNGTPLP
In words: Inhibition of BRSK1 at 1 uM. A digest of the protocol:
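Ambit KINOMEscan screen at a single concentration across a 250–400 kinase panel, recorded as percent inhibition. Selectivity was expressed as S(90), the fraction of kinases inhibited >90%.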

The target of experiment [5] is T2, Inhibitor of nuclear factor kappa-B kinase subunit alpha (Homo sapiens) (UniProt O15111).
T2 sequence (whole entry): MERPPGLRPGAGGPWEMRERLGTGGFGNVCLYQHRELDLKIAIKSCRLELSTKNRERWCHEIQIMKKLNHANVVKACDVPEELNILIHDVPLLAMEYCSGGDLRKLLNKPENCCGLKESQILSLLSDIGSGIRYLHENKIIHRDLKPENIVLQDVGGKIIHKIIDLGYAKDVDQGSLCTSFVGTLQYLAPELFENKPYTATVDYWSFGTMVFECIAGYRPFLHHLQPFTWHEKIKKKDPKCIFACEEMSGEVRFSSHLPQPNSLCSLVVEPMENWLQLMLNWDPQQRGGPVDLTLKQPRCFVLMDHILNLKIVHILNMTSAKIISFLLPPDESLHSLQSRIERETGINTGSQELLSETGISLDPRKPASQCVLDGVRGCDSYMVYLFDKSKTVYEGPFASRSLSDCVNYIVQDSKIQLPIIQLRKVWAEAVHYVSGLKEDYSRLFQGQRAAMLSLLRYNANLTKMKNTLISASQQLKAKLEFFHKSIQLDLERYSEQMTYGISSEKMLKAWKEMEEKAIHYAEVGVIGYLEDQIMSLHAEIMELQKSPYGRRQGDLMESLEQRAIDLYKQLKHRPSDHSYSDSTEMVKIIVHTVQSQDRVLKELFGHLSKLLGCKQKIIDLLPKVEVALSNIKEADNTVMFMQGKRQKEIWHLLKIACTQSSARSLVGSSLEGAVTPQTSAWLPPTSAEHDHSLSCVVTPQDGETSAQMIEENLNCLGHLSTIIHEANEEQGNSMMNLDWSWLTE
In words: Inhibition of IKK-alpha at 1 uM.

Experiment [6] deals with Serine/threonine-protein kinase 38 (Homo sapiens) (UniProt Q15208). Put plainly: Inhibition of NDR1 at 1 uM.
The target in experiment [7] is T3, Receptor-interacting serine/threonine-protein kinase 4 (Homo sapiens) (UniProt P57078).
T3 sequence (whole entry): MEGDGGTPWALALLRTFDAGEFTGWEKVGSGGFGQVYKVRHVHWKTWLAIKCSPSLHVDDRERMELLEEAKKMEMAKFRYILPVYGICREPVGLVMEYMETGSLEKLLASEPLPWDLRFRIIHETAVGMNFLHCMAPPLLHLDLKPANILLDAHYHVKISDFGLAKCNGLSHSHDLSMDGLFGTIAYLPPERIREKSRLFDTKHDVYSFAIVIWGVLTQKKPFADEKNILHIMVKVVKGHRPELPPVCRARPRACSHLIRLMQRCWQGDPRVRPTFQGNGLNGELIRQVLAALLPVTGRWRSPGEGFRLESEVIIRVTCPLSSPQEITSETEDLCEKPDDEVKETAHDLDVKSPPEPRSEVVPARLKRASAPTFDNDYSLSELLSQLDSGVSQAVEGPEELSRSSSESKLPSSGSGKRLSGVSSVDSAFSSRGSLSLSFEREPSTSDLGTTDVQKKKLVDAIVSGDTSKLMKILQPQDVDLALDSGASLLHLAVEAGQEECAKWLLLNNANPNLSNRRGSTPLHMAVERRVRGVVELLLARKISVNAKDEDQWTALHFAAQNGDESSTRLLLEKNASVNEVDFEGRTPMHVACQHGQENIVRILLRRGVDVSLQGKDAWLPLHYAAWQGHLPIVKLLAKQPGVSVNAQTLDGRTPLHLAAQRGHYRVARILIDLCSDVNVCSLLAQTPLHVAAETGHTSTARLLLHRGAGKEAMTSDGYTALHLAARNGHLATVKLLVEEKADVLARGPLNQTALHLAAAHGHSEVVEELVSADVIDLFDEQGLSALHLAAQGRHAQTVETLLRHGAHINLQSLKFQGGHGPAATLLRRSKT
In words: Inhibition of RIPK4 at 1 uM.

Serine/threonine-protein kinase 38 (Homo sapiens), sequence (Q15208 2-465 limits assumed): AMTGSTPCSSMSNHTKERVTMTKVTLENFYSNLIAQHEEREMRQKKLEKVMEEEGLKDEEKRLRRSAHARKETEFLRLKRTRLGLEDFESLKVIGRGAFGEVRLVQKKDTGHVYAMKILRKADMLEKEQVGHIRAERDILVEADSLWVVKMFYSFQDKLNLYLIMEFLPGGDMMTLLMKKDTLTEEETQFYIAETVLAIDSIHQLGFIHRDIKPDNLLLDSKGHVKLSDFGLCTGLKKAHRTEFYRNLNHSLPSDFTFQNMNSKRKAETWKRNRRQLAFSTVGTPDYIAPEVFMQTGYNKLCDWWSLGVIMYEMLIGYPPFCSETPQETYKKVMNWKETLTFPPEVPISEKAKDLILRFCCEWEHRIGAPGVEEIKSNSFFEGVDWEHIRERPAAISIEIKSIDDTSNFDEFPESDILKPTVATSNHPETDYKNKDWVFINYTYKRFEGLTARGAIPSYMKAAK
BDNF/NT-3 growth factors receptor (Homo sapiens), sequence (Q16620 32-822 limits assumed): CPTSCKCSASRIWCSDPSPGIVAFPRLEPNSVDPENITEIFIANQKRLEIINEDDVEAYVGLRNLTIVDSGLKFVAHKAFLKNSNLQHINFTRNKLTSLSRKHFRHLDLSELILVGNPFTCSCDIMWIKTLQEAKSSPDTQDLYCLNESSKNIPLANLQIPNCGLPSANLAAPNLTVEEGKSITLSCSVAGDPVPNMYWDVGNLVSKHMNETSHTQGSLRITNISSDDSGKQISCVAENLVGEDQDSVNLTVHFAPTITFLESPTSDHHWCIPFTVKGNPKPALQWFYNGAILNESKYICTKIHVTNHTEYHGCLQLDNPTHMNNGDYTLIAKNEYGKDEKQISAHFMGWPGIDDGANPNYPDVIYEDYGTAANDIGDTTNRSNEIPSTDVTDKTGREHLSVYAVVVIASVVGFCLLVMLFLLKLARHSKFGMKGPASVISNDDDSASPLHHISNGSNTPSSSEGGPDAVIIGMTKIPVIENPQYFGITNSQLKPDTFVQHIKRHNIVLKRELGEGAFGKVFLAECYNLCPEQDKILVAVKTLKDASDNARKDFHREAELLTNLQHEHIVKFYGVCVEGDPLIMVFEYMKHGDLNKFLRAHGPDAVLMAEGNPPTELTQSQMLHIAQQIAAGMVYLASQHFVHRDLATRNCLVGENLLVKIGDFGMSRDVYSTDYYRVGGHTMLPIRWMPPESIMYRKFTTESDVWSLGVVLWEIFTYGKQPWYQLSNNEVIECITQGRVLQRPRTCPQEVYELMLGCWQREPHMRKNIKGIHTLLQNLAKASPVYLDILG
Ribosomal protein S6 kinase alpha-2 (Homo sapiens), sequence (Q15349 whole entry, the tested form may be a part): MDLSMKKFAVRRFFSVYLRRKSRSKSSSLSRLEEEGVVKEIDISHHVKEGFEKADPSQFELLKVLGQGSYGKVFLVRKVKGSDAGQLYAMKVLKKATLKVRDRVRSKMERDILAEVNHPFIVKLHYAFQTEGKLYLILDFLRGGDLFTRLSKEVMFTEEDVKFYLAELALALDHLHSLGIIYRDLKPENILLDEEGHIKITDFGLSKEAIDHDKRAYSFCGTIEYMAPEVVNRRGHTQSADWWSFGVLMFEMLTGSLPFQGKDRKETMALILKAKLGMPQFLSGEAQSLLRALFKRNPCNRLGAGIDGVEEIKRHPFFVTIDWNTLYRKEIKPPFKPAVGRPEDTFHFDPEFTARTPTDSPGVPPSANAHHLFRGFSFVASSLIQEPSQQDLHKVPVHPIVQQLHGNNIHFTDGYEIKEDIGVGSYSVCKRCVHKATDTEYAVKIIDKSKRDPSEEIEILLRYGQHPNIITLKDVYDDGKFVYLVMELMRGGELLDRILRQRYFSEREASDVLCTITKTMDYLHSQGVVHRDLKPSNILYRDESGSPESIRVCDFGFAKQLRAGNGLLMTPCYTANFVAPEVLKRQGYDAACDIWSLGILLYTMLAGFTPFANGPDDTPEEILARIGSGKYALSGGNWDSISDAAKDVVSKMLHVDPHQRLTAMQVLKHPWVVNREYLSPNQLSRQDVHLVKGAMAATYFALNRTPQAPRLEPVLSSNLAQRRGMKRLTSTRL

For orientation: inhibition means the share of the control response that was lost under treatment. For `O=C(c1ccc(-c2cnc3c(c2)N(Cc2cc(Cl)ccc2C(F)(F)F)CCN3)cc1)N1CCCCC1`, the inhibition in experiment [1], in experiment [2], in experiment [3] and in experiment [4] was less than 50% each time.
For the compound `CN1CCN(c2ccc(-c3cnc4c(c3)N(Cc3c(F)ccc(F)c3Cl)CCN4)cn2)CC1`, the inhibition in experiment [5] was less than 50%; in experiment [6], less than 50%; in experiment [1], less than 50%; in experiment [7] it was less than 50%; in experiment [2], less than 50%; in experiment [3], 72%. The compound also displayed an inhibition in experiment [4] of less than 50%.
Take `COC1CCN(C(=O)c2ccc(-c3cnc4c(c3)N(Cc3cc(Cl)ccc3C(F)(F)F)CCN4)cc2)CC1`: the inhibition in experiment [1], in experiment [2], in experiment [3] and in experiment [4] was less than 50% in each case.
With `O=C(O)c1ccc(-c2cnc3c(c2)N(Cc2cc(Cl)ccc2C(F)(F)F)CCN3)cc1`, the inhibition in experiment [1] was 79.2%; in experiment [2], less than 50%; in experiment [3], 65%; in experiment [4], less than 50%.
In the case of `FC(F)(F)c1ccc(Cl)cc1CN1CCNc2ncc(-c3ccnc(N4CCNCC4)c3)cc21`, the inhibition is less than 50% in experiment [5]; less than 50% in experiment [6]; less than 50% in experiment [1]; less than 50% in experiment [7]; less than 50% in experiment [2]; 79% in experiment [3]. This compound displayed an inhibition in experiment [4] of less than 50%.
As for `CN1CCN(c2ccc(-c3cnc4c(c3)N(Cc3cc(Cl)ccc3Cl)CCN4)cn2)CC1`, the inhibition in experiment [5] is less than 50%; in experiment [6] it was less than 50%; in experiment [1], less than 50%; in experiment [7], less than 50%; in experiment [2], less than 50%; in experiment [3], 72%. The same compound displayed an inhibition in experiment [4] of less than 50%.
Take `O=C(c1ccc(-c2cnc3c(c2)N(Cc2cc(Cl)ccc2C(F)(F)F)CCN3)cc1)N1CCC(N2CCCC2)CC1`: the inhibition in experiment [1] was less than 50%; in experiment [2] it was less than 50%; in experiment [3], 73.6%; in experiment [4] it was less than 50%.
Consider `CN1CCN(c2ccc(-c3cnc4c(c3)N(Cc3cc(Cl)ccc3C(F)(F)F)CCN4)cn2)CC1`, for which the inhibition in experiment [5], in experiment [6], in experiment [1], in experiment [7], in experiment [2] and in experiment [3] was less than 50% each time. The same compound registered an inhibition in experiment [4] of less than 50%.
Consider `CC(=O)N1CCN(c2cc(-c3cnc4c(c3)N(Cc3cc(Cl)ccc3C(F)(F)F)CCN4)ccn2)CC1`, for which the inhibition in experiment [5] was less than 50%; in experiment [6], less than 50%; in experiment [1], less than 50%; in experiment [7], less than 50%; in experiment [2], less than 50%; in experiment [3] it was 76%. In addition, in experiment [4], the inhibition is less than 50%.
For the compound `CN1CCN(c2ccc(-c3cnc4c(c3)N(Cc3cc(F)ccc3F)CCN4)cn2)CC1`, the inhibition in experiment [5] is less than 50%; in experiment [6] it was less than 50%; in experiment [1], less than 50%; in experiment [7], less than 50%; in experiment [2], less than 50%; in experiment [3] it was 58%. This compound also had an inhibition in experiment [4] of less than 50%.

The record behind these values is ChEMBL document CHEMBL1165965, “Synthesis and structure-activity relationships of 1,2,3,4-tetrahydropyrido[2,3-b]pyrazines as potent and selective inhibitors of the anaplastic lymphoma kinase” (Bioorg Med Chem, 2010).
